Compounds with a hit are over-represented: about 9.6% of the library has one in this group of screens.
Ba/F3 V617F tox = loss of viability in JAK2V617F-driven Ba/F3 cells; Ba/F3 EpoR-JAK2V617F viability, ATP luminescence; inhibition, % at 5.6 µM; 220,000 compounds, 1.1% hits; AID 1446;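 active means inhibition above the campaign mean plus 3 SD over all tested compounds, cut at about 24% in these data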;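 further: cytokine-independent growth of Ba/F3 cells driven by EpoR plus mutant JAK2; 0% = DMSO-treated cells and 100% = JAK inhibitor I control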
MT stabilize HCS = microtubule stabilization, imaging screen. HeLa tubulin immunostaining HCS, 24 h; share of cells brighter than vehicle mean+2SD. % tubulin-high responders, % at 10 µM. 200,000 compounds, 0.83% hits;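 active means plate Z-score above 3 for both tubulin-high and condensed-nucleus cell shares, with cell loss under 80%, at 10 µM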;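 further: anti alpha tubulin signal scored within the nucleus-defined area of each cell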
bCat nuc transl = beta-catenin nuclear translocation modulation; HeLa beta-catenin nuclear translocation, immunofluorescence imaging; nuclear translocation activity, % at 5 µM; 190,000 compounds, 0.3% hits; AID 1665;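 active means nuclear translocation activity above 50% at 5 µM, with a well cell count of 50 or more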;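 further: per-cell ratio of nuclear to cytoplasmic median beta-catenin stain intensity; plate controls were DMSO negative control for no effect and GSK-3 inhibitor IX positive control for full effect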
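assay system = human HeLa cells, endogenous beta-catenin | times = compound treatment 24 h, 37°C, 5% CO2 | detection = Anti-beta-catenin immunofluorescence on PFA-fixed, Triton-permeabilized cells, DAPI nuclei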
L major viab = Leishmania major promastigote growth inhibition. 200,000 compounds, 9% hits. inhibition, % at 10 µM. Leishmania major promastigotes, resazurin fluorescence viability; in the data active means inhibition above about 50%;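 further: promastigotes grown with compound for 44 hours at 28 °C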
BaF3 parental = parental Ba/F3 viability inhibition as JAK2V617F counter-screen; AID 1486; CellTiter-Glo ATP luminescence; inhibition, % at 5.6 µM; 220,000 compounds, 1.1% hits;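 active means inhibition above a per-campaign cutoff, the mean inhibition of all tested compounds plus 3 SD, cut at about 27% in these data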;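 further: 0% = DMSO wells and 100% = JAK Inhibitor I control wells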
APP transl inh = APP translation inhibition | inhibition, % at 2 µM | 190,000 compounds, 0.82% hits | SH-SY5Y APP 5'UTR-luciferase reporter, luminescence | AID 1285;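 active means inhibition above a set limit, derived from the sample mean plus 3 SD, cut at about 45% in these data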
Starred values were filed as active, the others as inactive; i = inactive; / = no result given.

SMILES | Ba/F3 V617F tox | MT stabilize HCS | bCat nuc transl | L major viab | BaF3 parental | APP transl inh
COc1ccc2c(c1)sc(=N)n2C | 58* | 4 | 0 | 101* | 69* | 6
CSc1cccc(CN2CCN(CCC(C)C)C(CCO)C2)c1 (stereo not drawn) | 2 | 6 | -2 | 79* | 5 | -1
O=C(CSc1ccc2nnc(CCNS(=O)(=O)c3ccccc3)n2n1)Nc1nc2ccccc2s1 | 1 | 3 | 1 | -5 | 7 | 14
C=CCc1ccccc1OCC(CN1CCCCC1)OC(C)=O (stereo not drawn) | -1 | 6 | -3 | 65* | 1 | -11
O=C(N/N=C/c1ccc([N+](=O)[O-])s1)c1ccccc1Br | 5 | 4 | 1 | 100* | 2 | 38
c1ccc(Cn2nnnc2C(c2cccs2)N2CCCCCC2)cc1 (stereo not drawn) | -3 | 3 | 0 | 13 | 7 | 5
CCN1CCN(CCNC(=O)c2ccc(/C=C3/Sc4ccccc4N(Cc4cccc(Cl)c4)C3=O)cc2)CC1 | 12 | 4 | 20 | 101* | 4 | -27
COc1ccc(C2=NN(CC(=O)Nc3ccccc3C)C(=O)CC2)cc1 | -1 | / | 0 | / | 57* | /
O=c1onc(-c2ccc(Cl)cc2Cl)n1-c1cccnc1 | -2 | / | 0 | / | -2 | /
COc1ccc(S(=O)(=O)NC(Cc2cnc[nH]2)C(=O)O)cc1 (stereo not drawn) | -3 | 1 | 0 | 51* | 0 | -9
CCOc1ccc2nc(C)cc(Nc3cccc([N+](=O)[O-])c3)c2c1 | 3 | 3 | -2 | 100* | 4 | -26
O=C(CNc1cccc2ccccc12)N/N=C/c1ccc[nH]1 | -4 | / | 0 | / | 0 | /
CCCCC[n+]1ccn(-c2nc3ccccc3nc2[N-]S(=O)(=O)c2ccc(C)cc2)c1 | 6 | 3 | 0 | 100* | 10 | 6
COc1cccc(/C=N/NC(=O)c2cc(C34CC5CC(CC(C5)C3)C4)[nH]n2)c1 | -5 | 3 | 0 | 89* | -2 | -8
CCOC(=O)C1(CCc2ccccc2)CCN(Cc2c(O)cccc2OC)CC1 | -1 | 2 | 0 | 91* | 4 | -19
CCN(CC)S(=O)(=O)c1ccc(OC)c(NC(=O)C(Cc2ccccc2)N2C(=O)c3ccccc3C2=O)c1 (stereo not drawn) | -2 | 5 | -1 | -6 | 3 | 11
Cc1nn(Cc2c(Cl)cccc2Cl)c(C)c1NC(=O)c1cn(-c2ccccc2)nc1-c1ccccc1 | -4 | 53 | 5 | 83* | 7 | 9
O=C(COc1cccc(NC(=O)c2cccc([N+](=O)[O-])c2)c1)c1ccc(F)cc1 | -1 | 1 | -2 | 20 | 8 | /
COc1ccc(CC(=O)N(CC2CCCO2)c2nc3ccccc3s2)cc1 (stereo not drawn) | 0 | 4 | -1 | 18 | 5 | -5
CCN(CC)Cc1c(O)ccc2occ(C(=O)c3ccc(OC)cc3)c12 | -1 | 5 | -2 | 88* | 2 | -6
Brc1cccc2sc(N3CCCC3)nc12 | 1 | 2 | -2 | -5 | 6 | -37
O=C(Nc1ccccc1-c1nc2ccccc2s1)c1ccc(Br)o1 | 1 | i | -13 | -1 | 7 | /
O=C(NC1CCCC1)c1ccc(CS(=O)(=O)c2ccc(Br)cc2)o1 | -2 | 4 | / | -2 | 8 | 0
Cc1[nH]c2ccccc2c1C(=O)CSc1nc2cc(S(=O)(=O)N3CCCCC3)ccc2o1 | -3 | 3 | 0 | 55* | -2 | 17
S=C(NCCc1ccccc1)N1CCc2ccccc2C1 | 0 | 7 | 3 | 78* | 2 | -44
SMILES | Ba/F3 V617F tox | MT stabilize HCS | bCat nuc transl | L major viab | BaF3 parental | APP transl inh
CCC(C)(C)NC(=O)c1cccc(NC(=O)C(C)C)c1 | 1 | 3 | -3 | -1 | 6 | -19
Cc1cc(NC(=O)c2cccs2)n(-c2nc3ccccc3[nH]2)n1 | -1 | 3 | 0 | 4 | 7 | 10
O=C(COC(=O)c1ncc(Cl)c(Cl)c1Cl)NC(=O)NCc1ccccc1 | 2 | 3 | -2 | 8 | 6 | -22
Cn1cc(C(=O)Nc2ccc(F)c(F)c2)cn1 | -2 | 3 | -1 | 11 | 2 | 50*
COC(=O)c1sc(N)c(C(=O)OC)c1COC(=O)C1CC(=O)N(Cc2ccco2)C1 (stereo not drawn) | -5 | 3 | 0 | 51* | 2 | -4
O=C(NN=C1CCCCCCCCCCC1)c1cccc(S(=O)(=O)N2CCOCC2)c1 | -3 | 2 | -2 | 2 | 6 | 2
COC(=O)c1cc(=O)cc(C(=O)OC)o1 | 0 | 3 | -4 | -5 | 5 | -7
Cc1ccc2c(c1)N(CC(=O)N1CCCCC1c1cccnc1)C(=O)CO2 (stereo not drawn) | -2 | 2 | -1 | 77* | 0 | 0
O=C(Nc1ccccn1)c1ccc(S(=O)(=O)c2ccc(Cl)cc2)cc1 | -3 | 2 | 0 | 76* | 2 | 7
CCCCNC(=O)CCC(=O)NNc1nc2ccccc2c2nc(-c3ccccc3)nn12 | -1 | 2 | -5 | -4 | 5 | 33
O=C(CN(c1ccc(F)cc1)S(=O)(=O)c1ccc2c(c1)OCCO2)Nc1ccccc1 | -1 | 3 | / | 80* | 3 | -1
Cc1ccc2nc(N(CCCN(C)C)C(=O)c3sc4ccccc4c3Cl)sc2c1 | -1 | 2 | -1 | 56* | 3 | 4
O=C(O)c1cccc(N/N=C/c2sc(N3CCOCC3)nc2-c2ccccc2)c1 | -1 | 2 | 0 | 29 | 4 | -31
CCSc1nnc(NC(=O)[C@@H](NC(=O)c2ccccc2)C(C)C)s1 | -2 | 2 | 0 | 50* | -3 | 9
CCOc1ccc2[nH]c(=O)c(CN(Cc3ccc(F)cc3)C(=O)c3ccco3)cc2c1 | 1 | 47* | -4 | 28 | 9 | -10
COCCNC(=S)N(CCc1c(C)[nH]c2ccc(F)cc12)Cc1cccs1 | -4 | 2 | 0 | 42 | 2 | -7
CCOC(=O)/C(C)=N/Nc1nc(-c2ccc(NC(C)=O)cc2)cs1 | -1 | / | 0 | / | 5 | /
O=C(NC12CC3CC(CC(C3)C1)C2)N(Cc1ccccc1)Cc1ccncc1 | -1 | 1 | 0 | 55* | 3 | -18
C/C(CC(=O)Nc1ccc(N(C)C)cc1)=N\NC(=O)Cc1csc(N)n1 | 2 | 4 | 0 | 75* | 6 | 10
COC(=O)c1cc(OC)c(OC)c(OC)c1[N+](=O)[O-] | -1 | / | -1 | / | -4 | 7
CN(C)CCCN(C(=O)c1ccc2c(c1)CCCC2)c1nc2ccc(F)cc2s1 | -1 | 4 | -4 | 74* | 4 | -10
CN(C)c1ccc(NS(=O)(=O)c2cc(Cl)ccc2Cl)cc1 | -4 | 14 | -2 | 64* | -1 | -18
O=C(/C=C/Nc1ccc(Oc2ccccc2)cc1)c1ccco1 | 1 | 6 | -4 | 0 | 6 | -164
